Assay results published in ChEMBL document CHEMBL4052597, “Symmetrically Substituted Xanthone Amphiphiles Combat Gram-Positive Bacterial Resistance with Enhanced Membrane Selectivity” (J Med Chem, 2017).
≈ marks a conversion by molar mass, not a printed value. Peptide text beside a SMILES is read from it.

Columns and labels:
[1] = system: Staphylococcus aureus; experiment: Antibacterial activity against Staphylococcus aureus DM 4001R after 24 hrs by two fold dilution assay; format: functional
Method in brief: (§1)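 CLSI broth macrodilution in cation-adjusted Mueller-Hinton broth. Compounds were dissolved in DMF and diluted in PBS to a 1000 µg/mL stock, then serially 2-fold diluted in CA-MHB. The inoculum came from colonies on 18-20 h TSA plates (direct colony suspension), adjusted to ~5×10^5 CFU/mL. Incubation was 24 h at 35 °C. MIC is the lowest concentration with no visible growth versus control. Biological replicates.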

[2] = system: Staphylococcus aureus; experiment: Antibacterial activity against methicillin-resistant Staphylococcus aureus DM 21455 after 24 hrs by two fold dilution assay; format: functional; conditions: DM 21455, 24 h; method in brief: as §1
[3] = system: Staphylococcus aureus; experiment: Antibacterial activity against methicillin-resistant Staphylococcus aureus DM 9808R after 24 hrs by two fold dilution assay; format: functional; method in brief: as §1
[4] = system: Bacillus cereus; experiment: Antibacterial activity against Bacillus cereus ATCC 11778 after 24 hrs by two fold dilution assay; format: functional; conditions: ATCC 11778, 24 h
Method in brief: (§2)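 Broth macro-dilution per CLSI in cation-adjusted Mueller-Hinton broth; compounds dissolved in DMF, diluted in PBS to 1000 µg/mL stock, then serial 2-fold dilutions in CA-MHB in tubes. Inoculum from 18-20 h TSA colonies (direct colony suspension), adjusted to about 5× 10^5 CFU/mL. MIC read after 24 h at 35 °C as lowest concentration with no visible growth; biological replicates.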

[5] = system: Enterococcus faecium; experiment: Antibacterial activity against vancomycin A-resistant Enterococcus faecium VRE 1006 after 24 hrs by two fold dilution assay; format: functional; conditions: VRE 1006, 24 h; method in brief: as §1
[6] = system: Enterococcus hirae; experiment: Antibacterial activity against Enterococcus hirae ATCC 9790 after 24 hrs by two fold dilution assay; format: functional; conditions: ATCC 9790, 24 h; method in brief: as §2
[7] = system: Staphylococcus aureus; experiment: Antibacterial activity against methicillin-resistant Staphylococcus aureus ATCC BAA-38 after 24 hrs by two fold dilution assay; format: functional; conditions: ATCC BAA-38, 24 h; method in brief: as §1
[8] = system: Staphylococcus aureus; experiment: Antibacterial activity against methicillin-sensitive Staphylococcus aureus ATCC 6538 after 24 hrs by two fold dilution assay; format: functional; conditions: ATCC 6538, 24 h; method in brief: as §1
[9] = system: Staphylococcus aureus; experiment: Antibacterial activity against methicillin-sensitive Staphylococcus aureus ATCC 29737 after 24 hrs by two fold dilution assay; format: functional; conditions: ATCC 29737, 24 h; method in brief: as §1
[10] = system: Staphylococcus aureus; experiment: Antibacterial activity against methicillin-resistant Staphylococcus aureus ATCC 700699 after 24 hrs by two fold dilution assay; format: functional; conditions: Mu50, 24 h; method in brief: as §1
[11] = system: Staphylococcus aureus; experiment: Antibacterial activity against methicillin-sensitive Staphylococcus aureus DM4583R after 24 hrs by two fold dilution assay; format: functional; method in brief: as §1
[12] = system: Staphylococcus aureus; experiment: Antibacterial activity against methicillin-resistant Staphylococcus aureus ATCC 43300 after 24 hrs by two fold dilution assay; format: functional; conditions: ATCC 43300, 24 h; method in brief: as §1
[13] = system: Enterococcus faecalis; experiment: Antibacterial activity against Enterococcus faecalis ATCC 29212 after 24 hrs by two fold dilution assay; format: functional; conditions: ATCC 29212, 24 h; method in brief: as §2
[14] = system: Staphylococcus aureus; experiment: Antibacterial activity against methicillin-sensitive Staphylococcus aureus DM4299 after 24 hrs by two fold dilution assay; format: functional; conditions: DM4299, 24 h; method in brief: as §1
[15] = system: Enterococcus faecium; experiment: Antibacterial activity against vancomycin A-resistant Enterococcus faecium VRE 1007 after 24 hrs by two fold dilution assay; format: functional; conditions: VRE 1007, 24 h; method in brief: as §1
[16] = system: Staphylococcus aureus; experiment: Antibacterial activity against methicillin-sensitive Staphylococcus aureus ATCC 29213 after 24 hrs by two fold dilution assay; format: functional; conditions: ATCC 29213, 24 h; method in brief: as §1
[17] = system: Staphylococcus aureus; experiment: Antibacterial activity against methicillin-resistant Staphylococcus aureus DB6506 after 24 hrs by two fold dilution assay; format: functional; conditions: DB6506, 24 h; method in brief: as §1
[18] = system: Staphylococcus aureus; experiment: Antibacterial activity against methicillin-resistant Staphylococcus aureus DB57964 after 24 hrs by two fold dilution assay; format: functional; conditions: DB57964, 24 h; method in brief: as §1
[19] = system: Staphylococcus aureus; experiment: Antibacterial activity against methicillin-sensitive Staphylococcus aureus DM4400R after 24 hrs by two fold dilution assay; format: functional; method in brief: as §1
[20] = system: Enterococcus faecium; experiment: Antibacterial activity against vancomycin A-resistant Enterococcus faecium VRE 1008 after 24 hrs by two fold dilution assay; format: functional; conditions: VRE 1008, 24 h; method in brief: as §1
[21] = system: Staphylococcus aureus; experiment: Antibacterial activity against methicillin-resistant Staphylococcus aureus DB68004 after 24 hrs by two fold dilution assay; format: functional; conditions: DB68004, 24 h; method in brief: as §1
[22] = system: Staphylococcus aureus; experiment: Antibacterial activity against Staphylococcus aureus ATCC 700699 infected in C57BL6 mouse cornea assessed as decrease in number of viable bacteria at 0.5% administered topically at 2 hrs interval for 4 times starting on day 1 post infection measured post last dose relative to control; format: functional, Mu50
[23] = system: Staphylococcus aureus; experiment: Antibacterial activity against Staphylococcus aureus ATCC 29213 infected in C57BL6 mouse cornea assessed as decrease in number of viable bacteria at 0.5% administered topically at 2 hrs interval for 4 times starting on day 1 post infection measured post last dose relative to control; format: functional

SMILES | MIC [1] | MIC [2] | MIC [3] | MIC [4] | further results
CCCCN(CCCC)CCCNC(=O)COc1cc(OCC=C(C)C)cc2oc3cc(OCC=C(C)C)cc(OCC(=O)NCCCN(CCCC)CCCC)c3c(=O)c12 | 3.13 µg/mL (≈ 3.69 µM) | 3.13 µg/mL (≈ 3.69 µM) | 3.13 µg/mL (≈ 3.69 µM) | 6.25 µg/mL (≈ 7.36 µM) | –
CCN(CC)CCCNC(=O)COc1cc(OCC=C(C)C)cc2oc3cc(OCC=C(C)C)cc(OCC(=O)NCCCN(CC)CC)c3c(=O)c12 | 6.25 µg/mL (≈ 8.48 µM) | 6.25 µg/mL (≈ 8.48 µM) | 12.5 µg/mL (≈ 17 µM) | 25 µg/mL (≈ 33.9 µM) | –
CN[C@H](CC(C)C)C(=O)N[C@H]1C(=O)N[C@@H](CC(N)=O)C(=O)N[C@H]2C(=O)N[C@H]3C(=O)N[C@H](C(=O)N[C@H](C(=O)O)c4cc(O)cc(O)c4-c4cc3ccc4O)[C@H](O)c3ccc(c(Cl)c3)Oc3cc2cc(c3O[C@@H]2O[C@H](CO)[C@@H](O)[C@H](O)[C@H]2O[C@H]2C[C@](C)(N)[C@H](O)[C@H](C)O2)Oc2ccc(cc2Cl)[C@H]1O [VANCOMYCIN] | 1.56 µg/mL (≈ 1.08 µM) | 1.56 µg/mL (≈ 1.08 µM) | 3.13 µg/mL (≈ 2.16 µM) | 1.56 µg/mL (≈ 1.08 µM) | MIC [5]: > 50 µg/mL; MIC [6]: 0.78 µg/mL (≈ 0.538 µM); MIC [7]: 1.56 µg/mL (≈ 1.08 µM); MIC [8]: 0.78 µg/mL (≈ 0.538 µM); MIC [9]: 0.78 µg/mL (≈ 0.538 µM); MIC [10]: 1.56 µg/mL (≈ 1.08 µM); MIC [11]: 1.56 µg/mL (≈ 1.08 µM); MIC [12]: 0.78 µg/mL (≈ 0.538 µM); MIC [13]: 1.56 µg/mL (≈ 1.08 µM); MIC [14]: 1.56 µg/mL (≈ 1.08 µM); MIC [15]: > 50 µg/mL; MIC [16]: 1.56 µg/mL (≈ 1.08 µM); MIC [17]: 0.78 µg/mL (≈ 0.538 µM); MIC [18]: 0.78 µg/mL (≈ 0.538 µM); MIC [19]: 0.78 µg/mL (≈ 0.538 µM); MIC [20]: > 50 µg/mL; MIC [21]: 1.56 µg/mL (≈ 1.08 µM)
CC[C@H](C)[C@H](NC(=O)CN)C(=O)NCC(=O)N[C@@H](CCCCN)C(=O)N[C@@H](Cc1ccccc1)C(=O)N[C@@H](CC(C)C)C(=O)N[C@@H](CCCCN)C(=O)N[C@@H](CCCCN)C(=O)N[C@@H](C)C(=O)N[C@@H](CCCCN)C(=O)N[C@@H](CCCCN)C(=O)N[C@@H](Cc1ccccc1)C(=O)NCC(=O)N[C@@H](CCCCN)C(=O)N[C@@H](C)C(=O)N[C@@H](Cc1ccccc1)C(=O)N[C@H](C(=O)N[C@@H](CCCCN)C(=O)N[C@H](C(=O)N[C@@H](CC(C)C)C(=O)N[C@@H](CCCCN)C(=O)N[C@@H](CCCCN)C(=O)O)[C@@H](C)CC)C(C)C (H-GIGKFLKKAKKFGKAFVKILKK-OH) | 12.5 µg/mL (≈ 5.04 µM) | 12.5 µg/mL (≈ 5.04 µM) | 25 µg/mL (≈ 10.1 µM) | 12.5 µg/mL (≈ 5.04 µM) | Activity [22]: 93.3%
CCCOc1cc(OCC(=O)N[C@@H](CCCNC(=N)N)C(=O)OC)c2c(=O)c3c(OCC(=O)N[C@@H](CCCNC(=N)N)C(=O)OC)cc(OCCC)cc3oc2c1 | 12.5 µg/mL (≈ 15.6 µM) | 12.5 µg/mL (≈ 15.6 µM) | 12.5 µg/mL (≈ 15.6 µM) | 25 µg/mL (≈ 31.2 µM) | –
C[C@H]1COc2c(N3CCN(C)CC3)c(F)cc3c(=O)c(C(=O)O)cn1c23.C[C@H]1COc2c(N3CCN(C)CC3)c(F)cc3c(=O)c(C(=O)O)cn1c23.O [LEVOFLOXACIN] | – | – | – | – | Activity [23]: 99.2%
COC(=O)[C@H](CCCNC(=N)N)NC(=O)COc1cc(OCC(=O)N[C@@H](CCCNC(=N)N)C(=O)OC)c2c(=O)c3c(OCC(=O)N[C@@H](CCCNC(=N)N)C(=O)OC)cc(OCC=C(C)C)cc3oc2c1 | 50 µg/mL (≈ 49.4 µM) | 50 µg/mL (≈ 49.4 µM) | 50 µg/mL (≈ 49.4 µM) | 50 µg/mL (≈ 49.4 µM) | –
CC(C)=CCOc1cc(OCC(=O)NCCCN(C)C)c2c(=O)c3c(OCC(=O)NCCCN(C)C)cc(OCC=C(C)C)cc3oc2c1 | 6.25 µg/mL (≈ 9.18 µM) | 6.25 µg/mL (≈ 9.18 µM) | 12.5 µg/mL (≈ 18.4 µM) | 12.5 µg/mL (≈ 18.4 µM) | –
